Results as given in ChEMBL document CHEMBL1126218, “N-(5,5-diacetoxypent-1-yl)doxorubicin: a new intensely potent doxorubicin analogue” (J Med Chem, 1992).
Where “and” joins values, the source holds several entries; their conditions need not be identical. Equal entries are not always repeated.

How the values were obtained:
CHO [1] = experiment: The compound was tested in vitro for growth inhibition of Chinese Hamster Ovary(CHO) cells; type: functional, cell-based; conditions: Cricetulus griseus
Method in brief: (§1)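 Exponentially growing CHO cells, or the P-glycoprotein-overexpressing doxorubicin-resistant CHO/DOX subline, were seeded at 1.5 × 10⁴ cells/mL in McCoy's 5A with 10% FCS. They were exposed to at least 7 concentrations (2 × 10⁻¹² to 2 × 10⁻⁵ M) for 6 days at 37 °C. Cells were then formaldehyde-fixed, crystal-violet-stained and counted microscopically. IC50 (50% growth inhibition versus untreated controls) was taken from dose–response curves, mean of duplicates.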

carboxylate esterase [2] = experiment: Half life period in the absence or presence of pig liver carboxylate esterase at 25 degrees C in aqueous solution of C + esterase (2-fold unit equiv); type: ADME
Method in brief: (§2)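 Drug at 20 μM in 0.05 M phosphate buffer, pH 7.4, pre-equilibrated, then given porcine liver carboxylate esterase (200 units/mg) at 2, 5, 10 or 20 units per μmol substrate. At 0.25–60 min samples were vortexed and centrifuged, and the supernatant measured for parent drug by C-18 HPLC. Half-life came from pseudo-first-order least-squares regression.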

carboxylate esterase [3] = experiment: Half life period in the absence or presence of pig liver carboxylate esterase at 25 degrees C in aqueous solution of C + esterase (20-fold unit equiv); type: ADME; method in brief: as §2
carboxylate esterase [4] = experiment: Half life period in the absence or presence of pig liver carboxylate esterase at 25 degrees C in aqueous solution of C + esterase (5-fold unit equiv); type: ADME; method in brief: as §2
carboxylate esterase [5] = experiment: Half life period in the absence or presence of pig liver carboxylate esterase at 25 degrees C in aqueous solution of C + esterase (10-fold unit equiv); type: ADME; method in brief: as §2
[6] = Half life period in the absence or presence of pig liver carboxylate esterase at 25 degrees C in aqueous solution of 0.05 M phosphate buffer at pH 7.4; conditions: 0.05 M phosphate buffer (aqueous solution)
[7] = Half life period in the absence or presence of pig liver carboxylate esterase at 25 degrees C in aqueous solution of 0.05 M acetate buffer at pH 4.0; type: ADME; conditions: in vivo
Method in brief: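 Drug at 20 μM in 0.05 M acetate buffer, pH 4.0, no enzyme. Aliquots were taken at set times (about 2–250 h) and the parent drug measured by reverse-phase C-18 HPLC (CH3CN–0.05 N acetate pH 4.0, 2:3). Half-life came from linear least-squares regression of pseudo-first-order loss.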

CHO [8] = experiment: The compound was tested in vitro for growth inhibition of subline (CHO/DOX) with acquired resistance to doxorubicin; type: functional, cell-based; conditions: Cricetulus griseus; method in brief: as §1

SMILES	IC50 (CHO [1]) [nM]	half-life (carboxylate esterase [2]) [min]	half-life (carboxylate esterase [3]) [min]	half-life (carboxylate esterase [4]) [min]	half-life (carboxylate esterase [5]) [min]	half-life [6] [min]	T1/2 [7]	IC50 (CHO [8]) [nM]
COc1cccc2c1C(=O)c1c(O)c3c(c(O)c1C2=O)CC(O)(C(=O)CO)CC3OC1CC(NCCCCC(OC(C)=O)OC(C)=O)C(O)C(C)O1.Cl (centres undefined)	0.4	27	0.333	4	1	1440	> 240 h and 97 h	0.7
CCCCCNC1CC(OC2CC(O)(C(=O)CO)Cc3c(O)c4c(c(O)c32)C(=O)c2c(OC)cccc2C4=O)OC(C)C1O (centres undefined)	57							420
COc1cccc2c1C(=O)c1c(O)c3c(c(O)c1C2=O)C[C@@](O)(C(=O)CO)C[C@@H]3O[C@H]1C[C@H](N)[C@H](O)[C@H](C)O1 [DOXORUBICIN]	60							6000
COc1cccc2c1C(=O)c1c(O)c3c(c(O)c1C2=O)CC(O)(C(=O)CO)CC3OC1CC(NCCCCCOC(C)=O)C(O)C(C)O1 (centres undefined)	83							350
